From ChEMBL document CHEMBL3393008, “Identification of a novel orally bioavailable phosphodiesterase 10A (PDE10A) inhibitor with efficacy in animal models of schizophrenia” (J Med Chem, 2015)

Legend:
Type in all cases: ADME, organism-based
[1] = Oral bioavailability in rat at 10 mg/kg administered as single dose; details: in vivo
[2] = Volume of distribution in rat; details: in vivo
[3] = Drug level in rat brain at 10 mg/kg, sc after 1 hr; set-up: dose 10 mg/kg, route subcutaneous; details: read-out: Drug uptake
Summary of the method: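 Rats dosed 10 mg/kg sc; total brain level measured 1 h after dosing.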

Compound `COCCc1ccc(-c2c(C)nc3c(N4CCOCC4)nccn23)cn1` has a bioavailability [1] of 45%, a Vd [2] of 1.9 L/kg and a concentration at 1 h [3] of 1210 ng/g.
